In ChEMBL document CHEMBL1135571, “Synthesis and optimization of a new family of type 3 17 beta-hydroxysteroid dehydrogenase inhibitors by parallel liquid-phase chemistry” (J Med Chem, 2002):
pIC50: −log10 of the molar value. Several values for one entry are separate records, joined by “and”; a condition that tells them apart may be missing. Identical values can stand only once.

Experiments:
[1] = Proliferative activity against Shionogi(AR+) cells at 0.1 uM concentration; format: functional
[2] = Proliferative activity against Shionogi(AR+) cells at 1 uM concentration; format: functional
[3] = target: T1, 17-beta-hydroxysteroid dehydrogenase type 3 (Homo sapiens, UniProt P37058); assay: The ability to inhibit the Type-3 17-beta- hydroxysteroid dehydrogenase activity in transfected human embryonic kidney (HEK)-293 cells experiment 3; format: cell-based, HEK293
T1 sequence (P37058 whole entry): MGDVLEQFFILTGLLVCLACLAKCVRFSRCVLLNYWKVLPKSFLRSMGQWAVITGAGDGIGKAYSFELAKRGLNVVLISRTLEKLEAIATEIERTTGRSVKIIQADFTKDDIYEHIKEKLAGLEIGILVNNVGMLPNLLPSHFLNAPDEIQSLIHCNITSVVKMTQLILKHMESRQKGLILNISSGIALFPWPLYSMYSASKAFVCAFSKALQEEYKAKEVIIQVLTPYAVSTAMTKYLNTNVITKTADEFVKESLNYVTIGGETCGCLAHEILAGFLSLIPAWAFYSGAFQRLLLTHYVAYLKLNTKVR
In short: (§1)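 Type 3 17β-HSD expressed by calcium phosphate transfection in HEK-293 cells. Cells sonicated in 50 mM sodium phosphate pH 7.4 with 20% glycerol and 1 mM EDTA, then spun at 10 000g for 1 h; the 100 000g microsomal pellet is the enzyme source. Assay at 37 °C in the same buffer with 5 mM NADPH and 0.05 μM [14C]Δ4-dione. Labeled testosterone formed is measured; […].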

[4] = Proliferative activity against Shionogi (AR+) cells at 1 uM concentration; format: functional
[5] = Proliferative activity against Shionogi (AR+) cells at 0.1 uM concentration; format: functional
[6] = target: T1, 17-beta-hydroxysteroid dehydrogenase type 3; assay: The ability to inhibit the Type-3 17-beta- hydroxysteroid dehydrogenase activity in transfected human embryonic kidney (HEK)-293 cells experiment 2; format: cell-based, HEK293; in short: as §1
[7] = target: T1, 17-beta-hydroxysteroid dehydrogenase type 3; assay: Concentration to inhibit 50% activity of the Type-3 17-beta- hydroxysteroid dehydrogenase
In short: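 Microsomal fraction from HEK-293 cells transfected with type 3 17β-HSD, prepared by sonication and differential centrifugation (10 000g, then 100 000g) in 50 mM sodium phosphate pH 7.4, 20% glycerol, 1 mM EDTA. Incubated at 37 °C with 5 mM NADPH, 0.05 μM [14C]Δ4-dione and a range of inhibitor concentrations. Labeled testosterone formed is measured; IC50 is computed from the 50% inhibition point.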

[8] = target: T1, 17-beta-hydroxysteroid dehydrogenase type 3; assay: Ability to inhibit the Type-3 17-beta- hydroxysteroid dehydrogenase activity transfected in human embryonic kidney (HEK)-293 cells experiment 2; format: cell-based, HEK293
[9] = target: T1, 17-beta-hydroxysteroid dehydrogenase type 3; assay: Ability to inhibit the Type-3 17-beta- hydroxysteroid dehydrogenase activity transfected in human embryonic kidney (HEK)-293 cells experiment 3; format: cell-based, HEK293

Row | SMILES | inhibition at 0.1 µM [1] | inhibition at 1 µM [2] | inhibition at 1 µM [4] | inhibition at 0.1 µM [5] | pIC50 [7] | also measured
1 | C[C@]12CC[C@](O)(Cc3ccccc3)CC1CC[C@@H]1[C@@H]2CC[C@]2(C)C(=O)CC[C@@H]12 (stereo partly drawn) | 27% | 100% |  |  |  | pIC50 [3]: 7.01
2 | CCCCCCCCN(C[C@@]1(O)CC[C@@]2(C)C(CC[C@@H]3[C@@H]2CC[C@]2(C)C(=O)CC[C@@H]32)C1)C(=O)C1CC1 (stereo partly drawn) |  |  | 0% | 0% |  | pIC50 [6]: 7.24
3 | C[C@]12CC[C@](O)(CN(CC3CCCCC3)C(=O)C3CC3)CC1CC[C@@H]1[C@@H]2CC[C@]2(C)C(=O)CC[C@@H]12 (stereo partly drawn) |  |  | 0% | 1% | 7.07 | 
4 | CCCCN(CC1C2CC3CC(C2)CC1C3)C[C@@]1(O)CC[C@@]2(C)C(CC[C@@H]3[C@@H]2CC[C@]2(C)C(=O)CC[C@@H]32)C1 (stereo partly drawn) | 3% | 7% |  |  | 7.10 | 
5 | C[C@]12CC[C@@]3(CC1CC[C@@H]1[C@@H]2CC[C@]2(C)C(=O)CC[C@@H]12)CN(CC(CN1CCOCC1)OC(=O)CCC1CCCC1)C(=O)O3 (stereo partly drawn) | 4% | 6% |  |  | 7.13 | 
6 | CCCC(=O)N(CC1C2CC3CC(C2)CC1C3)C[C@@]1(O)CC[C@@]2(C)C(CC[C@@H]3[C@@H]2CC[C@]2(C)C(=O)CC[C@@H]32)C1 (stereo partly drawn) |  |  | 96% | 7% | 7.46 and 7.24 | 
7 | C[C@]12CCC(=O)C=C1CC[C@@H]1[C@@H]2CC[C@]2(C)C(=O)CC[C@@H]12 [ANDROSTENEDIONE] |  |  |  |  |  | pIC50 [8]: 6.19; pIC50 [9]: 6.31
8 | C[C@]12CC[C@@H](O)C[C@H]1CC[C@@H]1[C@@H]2CC[C@]2(C)C(=O)CC[C@@H]12 [ETIOCHOLANOLONE] | 14% | 2% |  |  |  | pIC50 [3]: 6.74
